In data set [1] the test system is MCF7. Briefly: Cytotoxicity against human MCF7 cells after 72 hrs by Alamar Blue assay. The format is functional, cell-based. A digest of the protocol:
(§1)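 Resazurin-based colorimetric cell viability read-out on human cancer cells (MCF-7 breast; PC-3M metastatic prostate adenocarcinoma), run in vitro in a panel that also included normal human lung fibroblast WI-38 cells.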
(In general: Alamar Blue is a resazurin reagent that responds to reducing activity.)

The subject of data set [2] is MDA-MB-231. Briefly: Cytotoxicity against human MDA-MB-231 cells after 72 hrs by Alamar Blue assay. In kind it is functional, cell-based. The method in brief: (§2)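 In vitro cytotoxicity was read by the colorimetric resazurin (AlamarBlue) assay of cell viability. The panel covered human non-small cell lung NCI-H460, CNS glioma SF-268, breast MCF-7, metastatic breast adenocarcinoma MDA-MB-231, metastatic prostate adenocarcinoma PC-3M and neuroblastoma CHP-100 cancer lines, plus normal human lung fibroblast WI-38 cells.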

The nature of data set [3]: Cytotoxicity against human PC3M cells after 72 hrs by Alamar Blue assay. In kind it is functional, cell-based, PC-3M. The method in brief:
as §1

In data set [4] the test system is SF-268. Briefly: Cytotoxicity against human SF268 cells after 72 hrs by Alamar Blue assay. In kind it is functional, cell-based. The method in brief: as §2
Data set [5] concerns NCI-H460. The experiment in a line: Cytotoxicity against human NCI-H460 cells after 72 hrs by Alamar Blue assay. In kind it is functional, cell-based. A digest of the protocol: as §2
Data set [6] is described as follows: Cytotoxicity against human CHP100 cells after 72 hrs by Alamar Blue assay. In kind it is functional, cell-based. The settings on record: CHP100, 72 h. A digest of the protocol: as §2
Data set [7] can be described thus: Cytotoxicity against human WI38 cells after 72 hrs by Alamar Blue assay. As to conditions: WI-38, 72 h. In kind it is cell-based. The method in brief: as §2
Data set [8] is described as follows: Cytotoxicity against human WI38 cells up to 5 uM after 72 hrs by Alamar Blue assay. As to conditions: wi-38, 72 h. In kind it is cell-based. The method in brief: as §2
The test system of data set [9] is CHP100. The experiment in a line: Cytotoxicity against human CHP100 cells up to 5 uM after 72 hrs by Alamar Blue assay. In kind it is functional, cell-based. A digest of the protocol: as §2
The test system of data set [10] is NCI-H460. The experiment in a line: Cytotoxicity against human NCI-H460 cells up to 5 uM after 72 hrs by Alamar Blue assay. In kind it is functional, cell-based. A digest of the protocol: as §2
The test system of data set [11] is PC-3M. The experiment in a line: Cytotoxicity against human PC3M cells up to 5 uM after 72 hrs by Alamar Blue assay. The format is functional, cell-based. The method in brief: as §2
In data set [12] the test system is SF-268. The experiment in a line: Cytotoxicity against human SF268 cells up to 5 uM after 72 hrs by Alamar Blue assay. The format is functional, cell-based. A digest of the protocol:
as §2

The test system of data set [13] is MCF7. The experiment in a line: Cytotoxicity against human MCF7 cells up to 5 uM after 72 hrs by Alamar Blue assay. In kind it is functional, cell-based. The method in brief: as §2
The subject of data set [14] is MDA-MB-231. The experiment in a line: Cytotoxicity against human MDA-MB-231 cells up to 5 uM after 72 hrs by Alamar Blue assay. The format is functional, cell-based. A digest of the protocol:
as §2

Each structure is given as a SMILES string. Active and inactive are the calls of the source. The calls are words filed in the database; no cut-off is given here.

As for `COc1ccc(C(=O)O[C@H]2C=COC=C3C[C@]45SSSS[C@](Cc6ccc(O)cc6)(C(=O)N4[C@@H]32)N(C)C5=O)cc1O`, the IC50 in data set [1] (Homo sapiens, MCF7, 72 h) is 140 nM; in [2] (Homo sapiens, MDA-MB-231, 72 h), 60 nM; in [3] (Homo sapiens, PC-3M, 72 h), 170 nM; in data set [4] (Homo sapiens, SF-268, 72 h) it was 60 nM; in data set [5] (Homo sapiens, NCI-H460, 72 h), 150 nM; in data set [6] it was 100 nM. Also, half-maximal inhibition in data set [7] (IC50) was put at 240 nM.
`CC(C)=CCC[C@@]1(C(=O)O)[C@H]2C/C=C(\C)CC/C=C(\C)CC[C@H]1[C@@]1(CC2)CO1`: the Activity entry in data set [8] is recorded as “Non-toxic”. Moreover, the result in data set [9], in [10], in data set [11], in data set [12], in data set [13] and in [14] was inactive.
As for `CC(C)=CCc1ccc2c(c1O)C(=O)c1c(O)cc(C)c3c1C(O2)C(C(C)(C)O)CO3` (stereo unspecified), the Activity entry in data set [8] is reported as “Non-toxic”. Besides, the result in data set [9], in data set [10], in data set [11], in [12], in data set [13] and in data set [14] was inactive.
Turning to `C=C(C)[C@H]1COc2c(C)cc3oc4ccc(CC=C(C)C)c(O)c4c(=O)c3c2[C@H]1O` (relative stereo), the Activity entry in data set [8] is “Non-toxic”. The result in [9], in data set [10], in data set [11], in [12], in data set [13] and in data set [14] was inactive.
For the compound `COc1cccc2c1C(=O)c1c(O)c3c(c(O)c1C2=O)C[C@@](O)(C(=O)CO)C[C@@H]3O[C@H]1C[C@H](N)[C@H](O)[C@H](C)O1` [DOXORUBICIN], the IC50 in data set [2] (Homo sapiens, MDA-MB-231, 72 h) turned out to be 680 nM; in [3] (Homo sapiens, PC-3M, 72 h), 270 nM; in data set [4] (Homo sapiens, SF-268, 72 h) it was 310 nM; in [5] (Homo sapiens, NCI-H460, 72 h) it was 50 nM; in data set [6] it was 790 nM.
In the case of `CC(C)=CCC[C@@]1(C(=O)O)[C@H]2C/C=C(\C)CC/C=C(\C)CC[C@H]1[C@@H](C=O)CC2`, the Activity result in data set [8] was “Non-toxic”. Moreover, the result in [9], in data set [10], in data set [11], in data set [12], in [13] and in data set [14] was inactive.
As to `COc1cc2c(c3oc4cccc(O)c4c(=O)c13)[C@@H]1C=CO[C@@H]1O2` [STERIGMATOCYSTIN], the concentration for half-maximal inhibition (IC50) in [1] (mcf7) stood at 3630 nM; in data set [2] (mda-mb-231) it was 2750 nM; in data set [3] (pc-3m), 3230 nM; in [4] (sf-268), 2960 nM; in [5] (nci-h460), 3410 nM.
For `CC(C)=CCC[C@@]1(C(=O)O)[C@@H]2CC=C(CO)[C@@H]1CC/C(C)=C/CC/C(C)=C/C2`, the Activity entry in [8] is “Non-toxic”. The outcome in [9], in data set [10], in [11], in [12], in [13] and in data set [14] was inactive.
On to `CC(C)=CCC[C@@]1(C(=O)O)[C@H]2C/C=C(\C)CC/C=C(\C)CC[C@H]1[C@H](C=O)CC2`, for which the Activity result in [8] is recorded as “Non-toxic”. For the same compound, the outcome in [9], in [10], in data set [11], in data set [12], in data set [13] and in [14] was inactive.
With `CC(C)=CCC[C@@]1(C=O)[C@H]2C/C=C(\C)CC/C=C(\C)CC[C@H]1[C@@]1(CC2)CO1`, the Activity entry in data set [8] was “Non-toxic”. Besides, the outcome in data set [9], in data set [10], in data set [11], in data set [12], in [13] and in data set [14] was inactive.

The IC50 is the concentration that inhibits the measured activity by half. Higher therefore signals a need for much substance.
